Reference: BindingDB's records for doi:10.1016/s0960-894x(03)00042-8 (Merck Frosst Centre For Therapeutic Research, 2003)

Target: Prostaglandin E2 receptor EP4 subtype (Homo sapiens, UniProt P35408)
Assay: Binding affinity towards EP4 receptor expressed in HEK293 ebna cells recombinantly expressing the corresponding human prostanoid cDNAs
Procedure, shortened: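 Competition binding used membrane preparations, not intact cells, from HEK293ebna cells expressing each recombinant human prostanoid receptor cDNA.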

Prostaglandin E2 receptor EP4 subtype, sequence (P35408 whole entry): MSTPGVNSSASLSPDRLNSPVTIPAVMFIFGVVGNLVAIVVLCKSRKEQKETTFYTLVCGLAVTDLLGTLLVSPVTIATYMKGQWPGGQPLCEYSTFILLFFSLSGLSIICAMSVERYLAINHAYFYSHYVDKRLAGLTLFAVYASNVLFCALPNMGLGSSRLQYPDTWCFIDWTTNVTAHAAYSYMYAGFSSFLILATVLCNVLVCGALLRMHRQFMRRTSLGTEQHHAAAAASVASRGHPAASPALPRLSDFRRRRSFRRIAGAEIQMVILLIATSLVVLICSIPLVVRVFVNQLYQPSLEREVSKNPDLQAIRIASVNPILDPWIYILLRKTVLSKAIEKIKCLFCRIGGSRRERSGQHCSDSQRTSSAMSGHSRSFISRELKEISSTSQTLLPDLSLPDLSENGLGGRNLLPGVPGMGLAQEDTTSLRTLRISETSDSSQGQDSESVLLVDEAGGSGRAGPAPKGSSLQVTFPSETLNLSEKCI

Ki: 2.5 nM
Compound: O=C1CC[C@H](/C=C/[C@H](O)Cc2ccccc2)N1CCCCCCc1nnn[nH]1
